Test results reported in ChEMBL document CHEMBL3232705, “Discovery of isoquinolinone indole acetic acids as antagonists of chemoattractant receptor homologous molecule expressed on Th2 cells (CRTH2) for the treatment of allergic inflammatory diseases” (J Med Chem, 2014).
Activity calls are given as the source filed them. The calls are words filed in the database; no cut-off is given here.

Tests used:
[1] = Half life in rat at 2 mg/kg, iv; format: ADME, organism-based; parameters: dose 2 mg/kg, route intravenous; settings: in vivo
How it was run: (§1)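 Single intravenous dose of 2 mg/kg and single oral dose of 10 mg/kg, given separately, in rat, dog and monkey. Clearance and half-life taken from the iv arm; Cmax from the oral arm.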

[2] = target: T1, Cytochrome P450 1A2 (Homo sapiens, UniProt P05177); experiment: Inhibition of CYP1A2 (unknown origin); format: ADME
T1 sequence (P05177 whole entry): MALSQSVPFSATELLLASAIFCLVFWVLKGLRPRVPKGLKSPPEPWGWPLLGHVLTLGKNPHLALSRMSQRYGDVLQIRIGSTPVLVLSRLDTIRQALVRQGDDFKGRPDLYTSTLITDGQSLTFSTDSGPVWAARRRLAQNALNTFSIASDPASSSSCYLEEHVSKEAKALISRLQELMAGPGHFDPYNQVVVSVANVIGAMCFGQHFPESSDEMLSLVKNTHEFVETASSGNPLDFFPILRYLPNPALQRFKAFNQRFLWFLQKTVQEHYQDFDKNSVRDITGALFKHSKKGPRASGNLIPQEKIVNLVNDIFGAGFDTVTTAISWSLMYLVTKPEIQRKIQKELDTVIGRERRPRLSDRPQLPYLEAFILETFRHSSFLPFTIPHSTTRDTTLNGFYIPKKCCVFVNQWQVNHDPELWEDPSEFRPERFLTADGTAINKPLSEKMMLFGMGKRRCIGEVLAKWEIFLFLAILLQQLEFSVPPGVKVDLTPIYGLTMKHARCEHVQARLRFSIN

[3] = target: T2, Cytochrome P450 2A6 (Homo sapiens, UniProt P11509); experiment: Inhibition of CYP2A6 (unknown origin); format: ADME
T2 sequence (P11509 whole entry): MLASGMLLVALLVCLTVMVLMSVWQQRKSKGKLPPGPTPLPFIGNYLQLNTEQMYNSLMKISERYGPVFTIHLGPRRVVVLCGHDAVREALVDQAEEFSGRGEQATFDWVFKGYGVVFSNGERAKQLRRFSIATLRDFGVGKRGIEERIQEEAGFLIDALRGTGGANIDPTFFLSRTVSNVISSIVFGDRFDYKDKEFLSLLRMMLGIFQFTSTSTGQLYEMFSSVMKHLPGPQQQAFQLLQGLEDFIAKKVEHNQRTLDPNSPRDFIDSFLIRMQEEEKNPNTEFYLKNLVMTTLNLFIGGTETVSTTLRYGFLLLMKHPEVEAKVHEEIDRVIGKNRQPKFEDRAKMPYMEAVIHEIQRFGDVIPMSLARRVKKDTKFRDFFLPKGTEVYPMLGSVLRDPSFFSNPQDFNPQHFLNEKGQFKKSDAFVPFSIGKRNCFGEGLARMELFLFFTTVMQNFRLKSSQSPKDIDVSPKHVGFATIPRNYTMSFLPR

[4] = Cmax in rat at 10 mg/kg, po; format: ADME, organism-based; parameters: dose 10 mg/kg, route oral; settings: in vivo; how it was run: as §1
[5] = target: T3, Prostaglandin D2 receptor (Homo sapiens, UniProt Q13258); experiment: Binding affinity to DP1 receptor (unknown origin) by FRET assay
T3 sequence (Q13258 whole entry): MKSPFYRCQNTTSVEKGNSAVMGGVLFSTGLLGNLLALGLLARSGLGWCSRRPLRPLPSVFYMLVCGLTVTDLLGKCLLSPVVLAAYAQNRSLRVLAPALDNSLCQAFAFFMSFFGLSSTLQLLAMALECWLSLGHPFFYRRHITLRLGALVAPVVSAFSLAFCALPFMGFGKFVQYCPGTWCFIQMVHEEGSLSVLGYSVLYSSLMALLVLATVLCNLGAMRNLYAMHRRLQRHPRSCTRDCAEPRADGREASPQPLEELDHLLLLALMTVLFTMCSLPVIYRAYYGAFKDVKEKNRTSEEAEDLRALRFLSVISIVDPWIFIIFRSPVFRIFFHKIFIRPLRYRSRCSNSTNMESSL

[6] = Half life in dog at 2 mg/kg, iv; format: ADME, organism-based, Canis lupus familiaris; parameters: dose 2 mg/kg, route intravenous; settings: in vivo; how it was run: as §1
[7] = system: Ovis aries; experiment: Inhibition of Ascaris-induced airway bronchoconstriction in sheep assessed as inhibition of late phase allergic airway bronchoconstriction at 1 mg/kg, iv qd for 7 days; format: functional, organism-based; parameters: dose 1 mg/kg
How it was run: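 Sheep given 1 mg/kg iv once daily for 7 days before Ascaris suum allergen challenge. Early and late responses read as airway resistance above baseline, compared with each animal's historical untreated values. After the AHR measurement, three bronchi per sheep were lavaged for cell counts.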

[8] = Volume of distribution at steady state in dog at 2 mg/kg, iv; format: ADME, organism-based, Canis lupus familiaris; parameters: dose 2 mg/kg, route intravenous; settings: in vivo, read-out: Vdss
[9] = system: Mus musculus; experiment: Antiallergic activity in house dust mite-induced allergic airway disease BALB/c mouse model assessed as reduction in total cellularity in bronchoalveolar lavage fluid at 40 mg/kg, po after 72 hrs of HDM challenge; format: functional, organism-based; parameters: dose 40 mg/kg; settings: Lung
How it was run: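 BALB/c mice given house dust mite intratracheally via a catheter passed through the vocal cords. Test article 40 mg/kg orally once daily; dexamethasone 1 mg/kg ip once daily as reference. Total and differential BAL cells (eosinophils, macrophages, lymphocytes, neutrophils) counted 72 h after HDM challenge. Mean ± SEM, Mann–Whitney U test.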

[10] = system: Ovis aries; experiment: Inhibition of allergen-induced mucociliary clearance in sheep assessed as tracheal mucus velocity at 3 mg/kg, iv measured at 8 hrs (reference value: 47%); format: functional; settings: Trachea
How it was run: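 Five sheep received 3 mg/kg iv around allergen challenge. Tracheal mucus velocity measured at 4 h and 8 h and expressed as % of baseline.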

[11] = Half life in monkey at 2 mg/kg, iv; format: ADME, organism-based, Macaca mulatta; parameters: dose 2 mg/kg, route intravenous; settings: rhesus monkey, in vivo; how it was run: as §1
[12] = target: T4, Cytochrome P450 2B6 (Homo sapiens, UniProt P20813); experiment: Inhibition of CYP2B6 (unknown origin); format: ADME
T4 sequence (P20813 whole entry): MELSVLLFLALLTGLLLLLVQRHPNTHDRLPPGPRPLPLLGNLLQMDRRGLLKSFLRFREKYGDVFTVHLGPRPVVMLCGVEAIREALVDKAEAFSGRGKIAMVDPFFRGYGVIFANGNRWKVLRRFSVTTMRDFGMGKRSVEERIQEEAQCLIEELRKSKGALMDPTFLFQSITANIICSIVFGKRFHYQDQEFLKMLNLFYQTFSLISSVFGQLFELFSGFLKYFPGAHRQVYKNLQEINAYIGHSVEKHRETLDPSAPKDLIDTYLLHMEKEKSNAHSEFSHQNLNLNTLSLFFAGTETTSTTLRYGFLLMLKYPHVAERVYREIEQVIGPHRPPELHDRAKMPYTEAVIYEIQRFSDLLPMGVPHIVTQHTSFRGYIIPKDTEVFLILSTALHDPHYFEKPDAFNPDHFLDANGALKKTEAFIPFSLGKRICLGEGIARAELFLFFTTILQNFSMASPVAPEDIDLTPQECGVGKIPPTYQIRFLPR

[13] = target: Voltage-gated inwardly rectifying potassium channel KCNH2 (Homo sapiens, UniProt Q12809); experiment: Inhibition of human ERG channel at 33 uM
Sequence of Voltage-gated inwardly rectifying potassium channel KCNH2 (Q12809 whole entry): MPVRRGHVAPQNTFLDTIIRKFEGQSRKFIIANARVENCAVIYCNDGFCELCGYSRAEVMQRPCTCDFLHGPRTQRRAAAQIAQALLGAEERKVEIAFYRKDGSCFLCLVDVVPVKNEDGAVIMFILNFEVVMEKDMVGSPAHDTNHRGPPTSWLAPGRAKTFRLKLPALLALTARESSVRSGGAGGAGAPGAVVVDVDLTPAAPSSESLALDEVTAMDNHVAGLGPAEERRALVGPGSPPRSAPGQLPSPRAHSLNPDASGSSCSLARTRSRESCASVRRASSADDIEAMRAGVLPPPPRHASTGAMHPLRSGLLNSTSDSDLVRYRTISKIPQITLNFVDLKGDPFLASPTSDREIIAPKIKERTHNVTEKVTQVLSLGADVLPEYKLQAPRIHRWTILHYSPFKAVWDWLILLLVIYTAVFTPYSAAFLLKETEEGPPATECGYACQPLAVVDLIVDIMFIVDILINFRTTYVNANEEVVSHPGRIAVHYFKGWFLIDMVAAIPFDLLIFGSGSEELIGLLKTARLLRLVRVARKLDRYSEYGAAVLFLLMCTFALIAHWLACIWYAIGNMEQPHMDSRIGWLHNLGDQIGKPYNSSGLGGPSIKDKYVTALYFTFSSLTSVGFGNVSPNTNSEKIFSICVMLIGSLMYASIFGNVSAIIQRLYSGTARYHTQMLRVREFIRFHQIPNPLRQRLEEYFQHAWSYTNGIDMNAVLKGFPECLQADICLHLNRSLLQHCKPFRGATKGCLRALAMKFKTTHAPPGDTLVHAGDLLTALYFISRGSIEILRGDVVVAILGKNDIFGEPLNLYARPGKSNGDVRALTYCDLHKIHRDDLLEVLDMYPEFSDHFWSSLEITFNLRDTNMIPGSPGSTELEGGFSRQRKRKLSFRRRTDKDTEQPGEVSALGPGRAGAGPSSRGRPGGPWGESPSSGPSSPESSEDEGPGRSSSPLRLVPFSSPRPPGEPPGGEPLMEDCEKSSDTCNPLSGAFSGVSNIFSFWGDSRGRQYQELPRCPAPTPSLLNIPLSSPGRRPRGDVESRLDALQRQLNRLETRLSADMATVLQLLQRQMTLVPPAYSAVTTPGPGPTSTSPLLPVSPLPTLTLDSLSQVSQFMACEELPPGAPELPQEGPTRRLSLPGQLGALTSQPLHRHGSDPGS

[14] = Cmax in dog at 10 mg/kg, po; format: ADME, organism-based, Canis lupus familiaris; parameters: dose 10 mg/kg, route oral; settings: in vivo; how it was run: as §1
[15] = system: Ovis aries; experiment: Inhibition of Ascaris-induced airway bronchoconstriction in sheep assessed as inhibition of early phase allergic airway bronchoconstriction at 3 mg/kg, iv bid; format: functional, organism-based; parameters: dose 3 mg/kg

`Cc1c(-c2cn(C(C)C)c(=O)c3ccccc23)c2cc(F)ccc2n1CC(=O)O` showed a half-life [1] of 2.7 h, an IC50 [2] of over 100 µM and an IC50 [3] of over 100 µM. It also gave a Cmax [4] of 253 ng/mL, an IC50 [5] of 16 µM and a half-life [6] of 3.4 h. For the same molecule, the inhibition [7] was “Active”, the Vd [8] was 0.7 L/kg and the inhibition [9] was “Active”. For the same molecule, the inhibition in vivo at 3 mg/kg [10] was 98%, the half-life [11] was 4.1 h and the IC50 [12] was over 100 µM. For the same molecule, the “inhibition (INH)” value [13] was “Not Active”, the Cmax [14] was 2010 ng/mL and the inhibition [15] was “inactive”.
